The source of these data is ChEMBL document CHEMBL2040768, “Synthesis, antimicrobial and cytotoxic activities of sulfone linked bis heterocycles” (Eur J Med Chem, 2012).

Assay [1] concerns Pseudomonas aeruginosa. The assay can be described thus: Antibacterial activity against Pseudomonas aeruginosa at 50 ug/ml after 24 hrs by agar well diffusion method. The class given is functional. Conditions: for zone of inhibition at 50 µg/mL: read-out: DIZ. Put shortly: (§1)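 Agar well diffusion. Nutrient plates swabbed with 24 h broth culture of the bacterium; 6 mm wells bored and loaded with DMSO solutions of compound (wells at 50 and 100 per well). Chloramphenicol positive control, DMSO negative control. Plates held 37 °C, 24 h; inhibition zone diameter (mm) measured, mean of duplicates.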

Assay [2] concerns Aspergillus niger. The assay can be described thus: Antifungal activity against Aspergillus niger at 50 ug/ml after 48 hrs by agar well diffusion method. To be noted: for zone of inhibition at 50 µg/mL: read-out: DIZ. In kind it is functional. Put shortly: (§2)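 Fungal agar well diffusion. Plates swabbed with fungal culture, 6 mm wells filled with DMSO solutions of compound (50 and 100 per well). Ketoconazole positive and DMSO negative controls. Plates incubated 28 °C for 48 h; zone of inhibition diameter (mm) read, average of duplicates.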

Assay [3] concerns Penicillium chrysogenum. As to the kind of experiment: Antifungal activity against Penicillium chrysogenum at 100 ug/ml after 48 hrs by agar well diffusion method. The class given is functional. To be noted: for zone of inhibition at 100 µg/mL: read-out: DIZ. A digest of the protocol: as §2
Assay [4] concerns Pseudomonas aeruginosa. As to the kind of experiment: Antibacterial activity against Pseudomonas aeruginosa at 100 ug/ml after 24 hrs by agar well diffusion method. The class given is functional. Conditions: for zone of inhibition at 100 µg/mL: read-out: DIZ. A digest of the protocol: as §1
Assay [5] relates to Klebsiella pneumoniae. The assay can be described thus: Antibacterial activity against Klebsiella pneumoniae at 50 ug/ml after 24 hrs by agar well diffusion method. In kind it is functional. To be noted: for zone of inhibition at 50 µg/mL: read-out: DIZ. A digest of the protocol:
as §1

For assay [6], the system named is Staphylococcus aureus. As to the kind of experiment: Antibacterial activity against Staphylococcus aureus at 100 ug/ml after 24 hrs by agar well diffusion method. The class given is functional. To be noted: for zone of inhibition at 100 µg/mL: read-out: DIZ. Put shortly: as §1
The subject of assay [7] is Bacillus subtilis. As to the kind of experiment: Antibacterial activity against Bacillus subtilis at 50 ug/ml after 24 hrs by agar well diffusion method. Conditions: for zone of inhibition at 50 µg/mL: read-out: DIZ. The class given is functional. A digest of the protocol: as §1
Assay [8] concerns Penicillium chrysogenum. As to the kind of experiment: Antifungal activity against Penicillium chrysogenum at 50 ug/ml after 48 hrs by agar well diffusion method. The class given is functional. Conditions: for zone of inhibition at 50 µg/mL: read-out: DIZ. Put shortly: as §2
In the next assay the test system is A549. As to the kind of experiment: Cytotoxicity against human A549 cells up to 0.2 mM after 72 hrs by MTT assay.
Assay [9] relates to Staphylococcus aureus. As to the kind of experiment: Antibacterial activity against Staphylococcus aureus at 50 ug/ml after 24 hrs by agar well diffusion method. The class given is functional. Conditions: for zone of inhibition at 50 µg/mL: read-out: DIZ. Put shortly:
as §1

In assay [10] the test system is Aspergillus niger. The assay can be described thus: Antifungal activity against Aspergillus niger at 100 ug/ml after 48 hrs by agar well diffusion method. The class given is functional. To be noted: for zone of inhibition at 100 µg/mL: read-out: DIZ. Put shortly:
as §2

For assay [11], the system named is Klebsiella pneumoniae. As to the kind of experiment: Antibacterial activity against Klebsiella pneumoniae at 100 ug/ml after 24 hrs by agar well diffusion method. To be noted: for zone of inhibition at 100 µg/mL: read-out: DIZ. The class given is functional. A digest of the protocol:
as §1

For assay [12], the system named is Bacillus subtilis. As to the kind of experiment: Antibacterial activity against Bacillus subtilis at 100 ug/ml after 24 hrs by agar well diffusion method. The class given is functional. To be noted: for zone of inhibition at 100 µg/mL: read-out: DIZ. Put shortly: as §1

Calls of active or inactive are those of the source. No cut-off for these calls is given here.

As for `Nn1c(CS(=O)(=O)Nc2ccccc2)nnc1CS(=O)(=O)C1CNN=C1S(=O)(=O)c1ccccc1` (configuration not stated), the zone of inhibition at 50 µg/mL in the assay on Pseudomonas aeruginosa [1] was 12 mm; in the assay with Aspergillus niger [2], 13 mm; in the assay with Klebsiella pneumoniae [5], 17 mm; with Bacillus subtilis [7], 15 mm; in the assay with Penicillium chrysogenum [8], 14 mm; in the assay on Staphylococcus aureus [9], 13 mm. The zone of inhibition at 100 µg/mL in the assay with Penicillium chrysogenum [3] was 17 mm; in the assay on Pseudomonas aeruginosa [4], 14 mm; with Staphylococcus aureus [6], 15 mm; with Aspergillus niger [10], 15 mm; with Klebsiella pneumoniae [11], 19 mm; in the assay on Bacillus subtilis [12] it was 17 mm. In addition, the outcome in the assay on A549 was inactive.

As for `O=S(=O)(Cc1nnc(CS(=O)(=O)c2c[nH]cc2S(=O)(=O)c2ccc(Cl)cc2)s1)Nc1ccc(Cl)cc1`, the zone of inhibition at 50 µg/mL in the assay on Pseudomonas aeruginosa [1] was 23 mm; with Aspergillus niger [2] it was 29 mm; in the assay on Klebsiella pneumoniae [5], 29 mm; in the assay on Bacillus subtilis [7], 27 mm; in the assay with Penicillium chrysogenum [8] it was 30 mm; in the assay with Staphylococcus aureus [9], 26 mm. Further, the zone of inhibition at 100 µg/mL in the assay on Penicillium chrysogenum [3] stood at 33 mm; with Pseudomonas aeruginosa [4] it was 25 mm; in the assay on Staphylococcus aureus [6] it was 27 mm; with Aspergillus niger [10], 31 mm; with Klebsiella pneumoniae [11], 30 mm; in the assay with Bacillus subtilis [12], 29 mm. Moreover, the outcome in the assay with A549 was inactive.

Regarding `Cc1ccc(NS(=O)(=O)Cc2nnc(CS(=O)(=O)/C=C/S(=O)(=O)c3ccc(C)cc3)n2N)cc1`, the zone of inhibition at 50 µg/mL is 15 mm in the assay on Pseudomonas aeruginosa [1]; 19 mm in the assay on Aspergillus niger [2]; 25 mm with Klebsiella pneumoniae [5]; 23 mm in the assay on Bacillus subtilis [7]; 22 mm with Penicillium chrysogenum [8]; 20 mm in the assay on Staphylococcus aureus [9]. In addition, the zone of inhibition at 100 µg/mL in the assay with Penicillium chrysogenum [3] stood at 25 mm; in the assay with Pseudomonas aeruginosa [4] it was 17 mm; with Staphylococcus aureus [6], 22 mm; with Aspergillus niger [10], 23 mm; in the assay with Klebsiella pneumoniae [11], 27 mm; with Bacillus subtilis [12] it was 25 mm. Moreover, the outcome in the assay on A549 was inactive.

For the compound `O=S(=O)(Cc1nnc(CS(=O)(=O)c2c[nH]cc2S(=O)(=O)c2ccccc2)o1)Nc1ccccc1`, the “diameter of the inhibition zone (DIZ)” value in the assay with Pseudomonas aeruginosa [1], in the assay on Aspergillus niger [2], with Penicillium chrysogenum [3], in the assay on Pseudomonas aeruginosa [4], in the assay on Klebsiella pneumoniae [5] and in the assay on Penicillium chrysogenum [8] was “inactive” in each case. Besides, the “diameter of the inhibition zone (DIZ)” value with Aspergillus niger [10] and with Klebsiella pneumoniae [11] was “inactive” in each case. Further, the zone of inhibition at 100 µg/mL in the assay with Staphylococcus aureus [6] stood at 14 mm; in the assay on Bacillus subtilis [12], 15 mm. The results for the zone of inhibition at 50 µg/mL with Bacillus subtilis [7] and with Staphylococcus aureus [9] were 13 mm and 12 mm, respectively. Further, in the assay with A549, the outcome was inactive.

Turning to `O=S(=O)(Cc1nnc(CS(=O)(=O)C2CNN=C2S(=O)(=O)c2ccccc2)s1)Nc1ccccc1` (configuration not stated), the “diameter of the inhibition zone (DIZ)” value in the assay with Pseudomonas aeruginosa [1], in the assay with Aspergillus niger [2], with Penicillium chrysogenum [3], in the assay on Pseudomonas aeruginosa [4], in the assay on Klebsiella pneumoniae [5] and with Penicillium chrysogenum [8] was “inactive” each time. Further, the “diameter of the inhibition zone (DIZ)” value with Aspergillus niger [10] and with Klebsiella pneumoniae [11] was “inactive” each time. Moreover, the zone of inhibition at 100 µg/mL in the assay with Staphylococcus aureus [6] is 14 mm; in the assay on Bacillus subtilis [12], 16 mm. Besides, the zone of inhibition at 50 µg/mL in the assay on Bacillus subtilis [7] amounted to 14 mm; with Staphylococcus aureus [9], 12 mm. In the assay with A549, the outcome was inactive.

Regarding `Cc1ccc(NS(=O)(=O)Cc2nnc(CS(=O)(=O)c3c[nH]cc3S(=O)(=O)c3ccc(C)cc3)n2N)cc1`, the zone of inhibition at 50 µg/mL with Pseudomonas aeruginosa [1] turned out to be 13 mm; in the assay with Aspergillus niger [2], 18 mm; in the assay on Klebsiella pneumoniae [5], 21 mm; with Bacillus subtilis [7] it was 19 mm; in the assay with Penicillium chrysogenum [8], 18 mm; with Staphylococcus aureus [9], 16 mm. The zone of inhibition at 100 µg/mL with Penicillium chrysogenum [3] worked out at 21 mm; in the assay on Pseudomonas aeruginosa [4] it was 15 mm; in the assay on Staphylococcus aureus [6] it was 18 mm; in the assay with Aspergillus niger [10] it was 19 mm; in the assay with Klebsiella pneumoniae [11] it was 23 mm; in the assay on Bacillus subtilis [12] it was 21 mm. In the assay on A549, the result was inactive.

For `Nn1c(CS(=O)(=O)Nc2ccccc2)nnc1CS(=O)(=O)c1c[nH]cc1S(=O)(=O)c1ccccc1`, the zone of inhibition at 50 µg/mL in the assay on Pseudomonas aeruginosa [1] was 15 mm; in the assay on Aspergillus niger [2], 18 mm; with Klebsiella pneumoniae [5] it was 22 mm; in the assay with Bacillus subtilis [7], 20 mm; in the assay on Penicillium chrysogenum [8], 19 mm; in the assay with Staphylococcus aureus [9] it was 17 mm. Also, the zone of inhibition at 100 µg/mL is 22 mm with Penicillium chrysogenum [3]; 16 mm in the assay on Pseudomonas aeruginosa [4]; 19 mm with Staphylococcus aureus [6]; 20 mm with Aspergillus niger [10]; 24 mm in the assay on Klebsiella pneumoniae [11]; 22 mm in the assay with Bacillus subtilis [12]. The result in the assay with A549 was inactive.

Take `O=S(=O)(Cc1nnc(CS(=O)(=O)C2CNN=C2S(=O)(=O)c2ccc(Cl)cc2)o1)Nc1ccc(Cl)cc1` (configuration not stated): the zone of inhibition at 50 µg/mL in the assay with Pseudomonas aeruginosa [1] was 17 mm; in the assay with Aspergillus niger [2], 20 mm; in the assay on Klebsiella pneumoniae [5] it was 22 mm; with Bacillus subtilis [7], 17 mm; in the assay on Penicillium chrysogenum [8], 22 mm; in the assay with Staphylococcus aureus [9], 17 mm. Also, the zone of inhibition at 100 µg/mL in the assay with Penicillium chrysogenum [3] worked out at 24 mm; in the assay on Pseudomonas aeruginosa [4] it was 19 mm; with Staphylococcus aureus [6] it was 18 mm; in the assay on Aspergillus niger [10], 23 mm; with Klebsiella pneumoniae [11], 24 mm; in the assay with Bacillus subtilis [12], 20 mm. The outcome with A549 was inactive.

As for `Cc1ccc(NS(=O)(=O)Cc2nnc(CS(=O)(=O)c3c[nH]nc3S(=O)(=O)c3ccc(C)cc3)o2)cc1`, the “diameter of the inhibition zone (DIZ)” value with Pseudomonas aeruginosa [1], in the assay with Aspergillus niger [2], with Penicillium chrysogenum [3], with Pseudomonas aeruginosa [4], in the assay with Klebsiella pneumoniae [5] and in the assay on Staphylococcus aureus [6] was “inactive” each time. The “diameter of the inhibition zone (DIZ)” value with Bacillus subtilis [7], in the assay on Penicillium chrysogenum [8], with Staphylococcus aureus [9], in the assay with Aspergillus niger [10], with Klebsiella pneumoniae [11] and in the assay with Bacillus subtilis [12] was “inactive” each time. For the same compound, the result in the assay on A549 was inactive.
